Assay results: ChEMBL document CHEMBL3351586, “Diterpenes from a Chinese collection of the brown alga Dictyota plectens” (J Nat Prod, 2014)

How the values were obtained:
[1] = Antiinflammatory activity in mouse peritoneal macrophages assessed as inhibition of LPS-induced NO production at 10 uM; assay type: functional; conditions: Peritoneal macrophage cell
[2] = system: Human immunodeficiency virus 1; assay: Antiviral activity against VSV-G protein pseudotyped HIV1 system in HEK293T cells assessed as reduction in p24 level after 48 hrs by ELISA; assay type: functional, organism-based; conditions: Human immunodeficiency virus 1, HEK-293T
Summary of the method: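 VSV-G-pseudotyped HIV used as a counter-screen to judge the specificity of HA-directed entry inhibitors.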

[3] = system: HEK293; assay: Cytotoxicity against HEK293 cells infected with VSV-G protein pseudotyped HIV1; assay type: cell-based; conditions: Homo sapiens
[4] = Antiinflammatory activity in mouse peritoneal macrophages assessed as inhibition of LPS-induced NO production at 1 uM; assay type: functional; conditions: Peritoneal macrophage cell
[5] = system: HEK293; assay: Inhibition of Influenza A virus (A/Viet Nam/1203/2004(H5N1)) hemagglutinin-mediated entry in HEK293 cells compound pretreated with target cells for 15 mins prior infection measured 48 hrs post infection by luciferase reporter assay; assay type: cell-based
Summary of the method: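 Entry screen: HIV-based pseudotype bearing H5N1 hemagglutinin (HA). Compounds tested at 30.0 μM. Value reported as percent inhibition of HA-mediated entry.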

[6] = Cytotoxicity against HEK293 cells infected with Influenza A virus (A/Viet Nam/1203/2004(H5N1)); assay type: cell-based; conditions: human
Summary of the method: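 Cytotoxicity measured on 293T cells and reported as CC50 (μmol/L).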

Row | SMILES | inhibition at 10 µM [1] [%] | IC50 [2] [µM] | IC50 [3] [µM] | inhibition at 1 µM [4] [%] | inhibition [5] [%] | CC50 [6] [µM]
1 | CC(=O)OC[C@@H]1/C(C=O)=C\C/C=C(\C)C[C@@H](O)[C@H]1[C@H](C)CCC=C(C)C | < 50 | 21.9 | > 60 | – | – | –
2 | C=C1CC[C@@H]([C@@](C)(O)CCC=C(C)C)[C@@H](O)[C@@H]2C(C)=CC[C@@H]12 | 90 | 24 | > 60 | < 50 | – | –
3 | CC(=O)O[C@H]1C/C=C(\C)CC[C@@H]([C@H](C)CCC=C(C)C)[C@@H](O)/C=C/1C | < 50 | 30.5 | > 60 | – | – | –
4 | C=C1CC[C@@H](O)[C@@]2(C)C[C@@H](OC(C)=O)C3=C(C(C)C)CC[C@]3(C)C[C@]12O | < 50 | 16.1 | 53 | – | – | –
5 | C/C1=C/CC/C(C)=C/C[C@@]2(C)CC[C@@](O)(C(C)C)[C@@H]2CC1=O (relative stereo) | < 50 | – | – | – | 56 | > 60
6 | C=C1C[C@H](O)[C@@H]([C@@](C)(O)CCC=C(C)C)[C@@H](O)[C@@H]2C(C)=CC[C@@H]12 | < 50 | – | – | – | 50 | > 60
7 | CC(C)=CCC[C@@H](C)[C@@H]1[C@H](O)C/C(C)=C/C/C=C(/C=O)[C@H]1C=O | 86 | – | – | < 50 | 59 | > 60
8 | C=C1C[C@@H](O)[C@@H]([C@H](C)CCC=C(C)C)[C@@H](O)[C@@H]2C(C)=CC[C@@H]12 | < 50 | 26.1 | > 60 | – | – | –
9 | CC(C)=CCC[C@@H](C)[C@H]1C2=C(C(=O)OC2)[C@H]2C[C@H]2[C@H](C)C[C@H]1O | < 50 | – | – | – | 62 | > 60
10 | Cc1ccnc2c1NC(=O)c1cccnc1N2C1CC1 [NEVIRAPINE] | – | 0.05 | – | – | – | –
